In ChEMBL document CHEMBL5712908, “A genome-wide RNAi screen reveals essential therapeutic targets of breast cancer stem cells” (2019) one finds Activity data, which are given here for 1 compound.

Activity calls are given as the source filed them. No cut-off for these calls is given here.

Test [1] deals with SUM-159-PT. Nature of the test: Anticancer activity against human SUM159 cells expressing BFP assessed as reduction in ALDHbr cell at 5 to 500 nM by LSR2 cytometer analysis. The settings on record: dose 5-500 nM. Format: functional, cell-based.
The subject of test [2] is SUM-159-PT. Nature of the test: Synergistic anticancer activity against human SUM159 cells assessed as decrease in docetaxel induced ALDHbr cells at 62 nM in presence of salinomycin by LSR2 cytometer analysis. Type of test: functional, cell-based. Put shortly: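 SUM159 or SUM149 cells treated 72 h in adherent conditions; docetaxel combined with other drugs at 2 nM; combination doses chosen from synergy distributions (Sal/JQ1 62 nM/62 nM). ALDEFLUOR staining with DEAB control, flow cytometry on LSR2. n = 8; Student's t-test; mean ± SD.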

Test [3] deals with Breast cancer cell line. Nature of the test: Synergistic apoptosis activity in patient-derived breast cancer cells orthotopically xenografted in NSG mouse model of PDX assessed as increase in cleaved caspase-3 at 50 mg/kg, ip 5 out of 7 for 2 weeks cotreated with salinomycin by Immunostaining analysis. Format: functional, organism-based. The settings on record: Homo sapiens. The essentials:
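Paraffin sections of treated PDX tumours deparaffinised and subjected to antigen retrieval in citrate buffer pH 6. Peroxidase staining with ready-to-use Ki67 or cleaved caspase-3 antibody, DAB substrate, haematoxylin counterstain. Proportion of positive cells quantified; n = 3; t-test.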

The subject of test [4] is Breast cancer cell line. Kind of test: Antitumor activity against human reimplanted CRCM494 negative breast cancer cells orthotopically xenografted in NSG mouse model of PDX assessed as reduction tumor volume at 50 mg/kg, ip 5 out of 7 for 2 weeks by limiting dilation analysis. Format: functional, organism-based. Put shortly: (§1)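 After 2 weeks of i.p. treatment (3 mg/kg daily or 50 mg/kg 5 of 7 days), dissociated PDX tumour cells reimplanted into secondary NSG mice at 50, 500 or 5,000 cells. A mouse counted as tumour-bearing once a tumour reached 10 mm. bCSC frequency per 10,000 cells estimated by ELDA; pairwise chi-square test.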

The subject of test [5] is Breast cancer cell line. Nature of the test: Synergistic antitumor activity against human CRCM434 negative breast cancer cells xenografted in NSG mouse model of PDX assessed as reduction metastasis formation in lung at 50 mg/kg, ip 5 out of 7 for 2 weeks cotreated with salinomycin. Format: functional, organism-based. The essentials:
(§2)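 Luciferase-expressing PDX cells sorted H2Kd⁻ and viable, 100,000 in 100 μl PBS injected in NSG tail vein. From the next day, salinomycin 3 mg/kg i.p. daily and/or JQ1 50 mg/kg i.p. 5 of 7 days for 2 weeks. Lungs and liver imaged by bioluminescence after i.p. luciferin 30 mg/kg; normalised photon flux; 10 mice/group; Wilcoxon test.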

Test [6] deals with Breast cancer cell line. Nature of the test: Antitumor activity against human reimplanted CRCM434 negative breast cancer cells orthotopically xenografted in NSG mouse model of PDX assessed as reduction tumor volume at 50 mg/kg, ip 5 out of 7 for 2 weeks by limiting dilation analysis. Format: functional, organism-based. The essentials: as §1
In general terms: Xenograft models place foreign cells or tissue in a host animal.

Test [7] concerns Breast cancer cell line. Kind of test: Synergistic antitumor activity against human CRCM404 negative breast cancer cells orthotopically xenografted in NSG mouse model of PDX assessed as reduction in tumor volume at 50 mg/kg, ip 5 out of 7 for 2 weeks cotreated with salinomycin. Type of test: functional, organism-based. Put shortly: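 Orthotopic PDX in NSG mice, 100,000 cells per fat pad, two pads per mouse; treatment from ~80 mm³ tumours with salinomycin i.p. 3 mg/kg daily 14 days, JQ1 i.p. 50 mg/kg 5 of 7 days for 2 weeks, or combination, against placebo DMSO/HPCD 10% (1:9). Tumour growth monitored; n = 10 tumours per group.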

Test [8] has as its system Breast cancer cell line. Nature of the test: Antitumor activity against human CRCM494 negative breast cancer cells orthotopically xenografted in NSG mouse model of PDX assessed as reduction ALDHbr cells at 50 mg/kg, ip 5 out of 7 for 2 weeks by LSR2 cytometer analysis. Format: functional, organism-based. The essentials:
(§3)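 Chemo-naïve triple-negative PDX cells injected at 100,000 per fat pad, two fat pads per NSG mouse. At ~80 mm³ tumours, mice received i.p. 3 mg/kg daily for 14 days or 50 mg/kg 5 of 7 days for 2 weeks; placebo was DMSO/HPCD 10% (1:9). Five mice (10 tumours) per group. Tumour growth monitored; after 2 weeks tumours dissociated, mouse cells excluded via anti-H2Kd, ALDHbr measured by ALDEFLUOR flow cytometry and normalised to vehicle.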

Test [9] is described as follows: Antitumor activity against human BrCa-MZ-01 cells assessed as K-score by measuring ALDHbr cells by LSR2 cytometer. Format: functional. Put shortly: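 Cell lines exposed for 72 h in adherent culture to a range of concentrations centred on the MTS-derived IC50. ALDHbr proportion measured by ALDEFLUOR flow cytometry (LSR2). K-score is the linear regression coefficient, on log10-transformed doses, between the untreated condition and the dose predicted to give a 50% decrease or increase in ALDHbr proportion versus control.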

Test [10] has as its system Breast cancer cell line. Nature of the test: Antitumor activity against human CRCM404 negative breast cancer cells orthotopically xenografted in NSG mouse model of PDX assessed as reduction ALDHbr cells at 50 mg/kg, ip 5 out of 7 for 2 weeks by LSR2 cytometer analysis. Format: functional, organism-based. Put shortly:
as §3

Test [11] concerns Breast cancer cell line. Nature of the test: Synergistic antitumor activity against human reimplanted CRCM494 negative breast cancer cells orthotopically xenografted in NSG mouse model of PDX assessed as reduction tumor volume at 50 mg/kg, ip 5 out of 7 for 2 weeks cotreated with salinomycin by limiting dilation analysis. Format: functional, organism-based.
Test [12] has as its system Breast cancer cell line. Kind of test: Synergistic antitumor activity against human CRCM404 negative breast cancer cells xenografted in NSG mouse model of PDX assessed as reduction metastasis formation in liver at 50 mg/kg, ip 5 out of 7 for 2 weeks cotreated with salinomycin. Type of test: functional, organism-based. The essentials:
as §2

Test [13] deals with Breast cancer cell line. Nature of the test: Antitumor activity against human CRCM494 negative breast cancer cells orthotopically xenografted in NSG mouse model of PDX assessed as reduction in tumor volume at 50 mg/kg, ip 5 out of 7 for 2 weeks. Type of test: functional, organism-based. The essentials:
as §3

In test [14] the test system is Breast cancer cell line. Nature of the test: Antitumor activity against human reimplanted CRCM404 negative breast cancer cells orthotopically xenografted in NSG mouse model of PDX assessed as reduction tumor volume at 50 mg/kg, ip 5 out of 7 for 2 weeks by limiting dilation analysis. Format: functional, organism-based. The essentials: as §1
Test [15] concerns Breast cancer cell line. Nature of the test: Antitumor activity against human CRCM434 negative breast cancer cells orthotopically xenografted in NSG mouse model of PDX assessed as reduction in tumor volume at 50 mg/kg, ip 5 out of 7 for 2 weeks. Format: functional, organism-based. Put shortly: as §3
Test [16] deals with SUM-159-PT. Nature of the test: Synergistic anticancer activity against human SUM159 cells at 500 nM incubated for 72 hrs in presence of salinomycin by ALDEFLUOR staining based flow cytometric analysis. Type of test: functional, cell-based. Background: Flow cytometry measures light scatter and fluorescence of single cells or particles in a stream.
Test [17] has as its system Breast cancer cell line. Nature of the test: Synergistic antitumor activity against human CRCM434 negative breast cancer cells xenografted in NSG mouse model of PDX assessed as reduction metastasis formation in liver at 50 mg/kg, ip 5 out of 7 for 2 weeks cotreated with salinomycin. Format: functional, organism-based. Put shortly:
as §2

On to `Cc1sc2c(c1C)C(c1ccc(Cl)cc1)=N[C@@H](CC(=O)OC(C)(C)C)c1nnc(C)n1-2`, for which the result in [1], in test [2], in test [4], in test [5], in test [6] and in test [7] was Active. The result in [8], in test [10], in test [11], in test [12], in [13] and in test [14] was Active. Further, the outcome in [15] and in [17] was Active. Moreover, the outcome in test [3] and in test [16] was inactive. Besides, the Activity in test [9] is -0.03.
